Source: ChEMBL document CHEMBL5653631, “A Potent and Selective ULK1 Inhibitor Suppresses Autophagy and Sensitizes Cancer Cells to Nutrient Stress” (iScience, 2018)
Each block holds one compound with its values, some of them ahead of it.

Key:
[1] = molecular target: Dual specificity tyrosine-phosphorylation-regulated kinase 1A (Homo sapiens) (UniProt Q13627); assay: Inhibition of human recombinant DYRK1A at 500 nM in presence of ATP by radiometric assay relative to control
[2] = molecular target: T1, Serine/threonine-protein kinase TAO3 (Homo sapiens) (UniProt Q9H2K8); assay: Inhibition of human recombinant TAO3 at 500 nM related to control ULK1
T1 sequence (whole entry): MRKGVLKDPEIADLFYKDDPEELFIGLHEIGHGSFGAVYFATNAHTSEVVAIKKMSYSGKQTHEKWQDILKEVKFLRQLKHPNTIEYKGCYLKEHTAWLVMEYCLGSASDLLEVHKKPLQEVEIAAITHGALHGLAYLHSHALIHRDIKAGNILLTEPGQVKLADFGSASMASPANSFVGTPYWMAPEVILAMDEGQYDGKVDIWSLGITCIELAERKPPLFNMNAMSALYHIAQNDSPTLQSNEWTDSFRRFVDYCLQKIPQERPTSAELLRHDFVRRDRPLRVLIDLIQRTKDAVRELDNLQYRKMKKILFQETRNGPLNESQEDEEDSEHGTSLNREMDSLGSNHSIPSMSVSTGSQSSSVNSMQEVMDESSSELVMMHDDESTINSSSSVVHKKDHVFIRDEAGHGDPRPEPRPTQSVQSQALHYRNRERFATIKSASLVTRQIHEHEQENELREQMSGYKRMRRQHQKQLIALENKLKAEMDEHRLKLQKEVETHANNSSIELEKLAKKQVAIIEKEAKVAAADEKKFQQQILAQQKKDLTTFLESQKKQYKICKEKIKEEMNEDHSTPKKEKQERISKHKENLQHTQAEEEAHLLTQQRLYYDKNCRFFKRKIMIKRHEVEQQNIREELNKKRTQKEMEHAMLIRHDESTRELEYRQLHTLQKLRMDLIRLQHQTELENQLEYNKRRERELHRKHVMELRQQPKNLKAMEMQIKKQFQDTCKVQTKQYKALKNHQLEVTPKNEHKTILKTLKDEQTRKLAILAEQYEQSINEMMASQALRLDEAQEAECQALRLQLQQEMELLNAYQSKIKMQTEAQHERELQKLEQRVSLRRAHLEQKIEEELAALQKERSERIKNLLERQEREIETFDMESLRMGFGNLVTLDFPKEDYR

Homo sapiens = species on record: Homo sapiens; assay: Inhibition of human recombinant p70S6K at 500 nM related to control ULK1
[3] = molecular target: 5'-AMP-activated protein kinase catalytic subunit alpha-1 (Homo sapiens) (UniProt Q13131); assay: Inhibition of human recombinant AMPKa1 at 500 nM related to control ULK1
Chain of 5'-AMP-activated protein kinase catalytic subunit alpha-1 (Homo sapiens) (Q13131 whole entry, looked up): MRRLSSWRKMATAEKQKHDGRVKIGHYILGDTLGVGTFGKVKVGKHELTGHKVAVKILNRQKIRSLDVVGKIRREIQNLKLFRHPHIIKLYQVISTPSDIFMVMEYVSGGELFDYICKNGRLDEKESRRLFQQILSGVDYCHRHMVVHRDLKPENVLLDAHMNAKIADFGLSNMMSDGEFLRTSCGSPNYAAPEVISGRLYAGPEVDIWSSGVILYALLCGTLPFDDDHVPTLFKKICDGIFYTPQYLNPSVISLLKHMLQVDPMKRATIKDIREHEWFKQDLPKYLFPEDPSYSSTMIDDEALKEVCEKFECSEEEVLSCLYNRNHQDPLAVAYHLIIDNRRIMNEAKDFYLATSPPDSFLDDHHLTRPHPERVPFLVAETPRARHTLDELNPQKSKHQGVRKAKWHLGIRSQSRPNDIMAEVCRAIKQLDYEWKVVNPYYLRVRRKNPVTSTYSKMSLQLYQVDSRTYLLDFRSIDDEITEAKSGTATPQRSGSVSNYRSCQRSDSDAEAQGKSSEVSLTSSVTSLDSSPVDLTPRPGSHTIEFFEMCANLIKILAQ
Procedure, shortened: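 Panel of 327 recombinant human kinases, each assayed in vitro by radiometric activity assay in duplicate at a single inhibitor concentration per compound, chosen with reference to its ULK1 inhibition. Activity remaining was expressed as percent of vehicle control, and percent inhibition was calculated as 100 minus percent activity remaining.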

[4] = molecular target: Serine/threonine-protein kinase PLK3 (Homo sapiens) (UniProt Q9H4B4); assay: Inhibition of human recombinant PLK3 at 500 nM in presence of ATP by radiometric assay relative to control
Chain of Serine/threonine-protein kinase PLK3 (Homo sapiens) (Q9H4B4 whole entry, looked up): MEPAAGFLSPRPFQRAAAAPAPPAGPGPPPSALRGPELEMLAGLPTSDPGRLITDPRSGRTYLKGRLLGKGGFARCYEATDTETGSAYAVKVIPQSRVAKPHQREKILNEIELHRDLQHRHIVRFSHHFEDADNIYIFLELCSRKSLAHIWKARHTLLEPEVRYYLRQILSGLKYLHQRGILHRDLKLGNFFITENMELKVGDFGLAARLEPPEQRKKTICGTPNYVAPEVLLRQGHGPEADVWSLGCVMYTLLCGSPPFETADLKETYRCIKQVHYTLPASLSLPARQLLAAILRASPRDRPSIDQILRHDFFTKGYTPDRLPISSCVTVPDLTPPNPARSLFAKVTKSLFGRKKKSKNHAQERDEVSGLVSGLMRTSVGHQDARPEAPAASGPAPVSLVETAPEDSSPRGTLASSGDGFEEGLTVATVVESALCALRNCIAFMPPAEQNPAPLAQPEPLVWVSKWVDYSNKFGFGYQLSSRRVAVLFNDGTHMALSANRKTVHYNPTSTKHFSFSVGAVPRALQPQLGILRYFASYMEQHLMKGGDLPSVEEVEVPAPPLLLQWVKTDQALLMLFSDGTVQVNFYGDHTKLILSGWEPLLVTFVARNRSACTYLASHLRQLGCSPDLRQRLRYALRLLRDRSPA

[5] = molecular target: T2, Bone morphogenetic protein receptor type-2 (Homo sapiens) (UniProt Q13873); assay: Inhibition of human recombinant BMPR2 at 15 nM related to control ULK1
T2 sequence (whole entry): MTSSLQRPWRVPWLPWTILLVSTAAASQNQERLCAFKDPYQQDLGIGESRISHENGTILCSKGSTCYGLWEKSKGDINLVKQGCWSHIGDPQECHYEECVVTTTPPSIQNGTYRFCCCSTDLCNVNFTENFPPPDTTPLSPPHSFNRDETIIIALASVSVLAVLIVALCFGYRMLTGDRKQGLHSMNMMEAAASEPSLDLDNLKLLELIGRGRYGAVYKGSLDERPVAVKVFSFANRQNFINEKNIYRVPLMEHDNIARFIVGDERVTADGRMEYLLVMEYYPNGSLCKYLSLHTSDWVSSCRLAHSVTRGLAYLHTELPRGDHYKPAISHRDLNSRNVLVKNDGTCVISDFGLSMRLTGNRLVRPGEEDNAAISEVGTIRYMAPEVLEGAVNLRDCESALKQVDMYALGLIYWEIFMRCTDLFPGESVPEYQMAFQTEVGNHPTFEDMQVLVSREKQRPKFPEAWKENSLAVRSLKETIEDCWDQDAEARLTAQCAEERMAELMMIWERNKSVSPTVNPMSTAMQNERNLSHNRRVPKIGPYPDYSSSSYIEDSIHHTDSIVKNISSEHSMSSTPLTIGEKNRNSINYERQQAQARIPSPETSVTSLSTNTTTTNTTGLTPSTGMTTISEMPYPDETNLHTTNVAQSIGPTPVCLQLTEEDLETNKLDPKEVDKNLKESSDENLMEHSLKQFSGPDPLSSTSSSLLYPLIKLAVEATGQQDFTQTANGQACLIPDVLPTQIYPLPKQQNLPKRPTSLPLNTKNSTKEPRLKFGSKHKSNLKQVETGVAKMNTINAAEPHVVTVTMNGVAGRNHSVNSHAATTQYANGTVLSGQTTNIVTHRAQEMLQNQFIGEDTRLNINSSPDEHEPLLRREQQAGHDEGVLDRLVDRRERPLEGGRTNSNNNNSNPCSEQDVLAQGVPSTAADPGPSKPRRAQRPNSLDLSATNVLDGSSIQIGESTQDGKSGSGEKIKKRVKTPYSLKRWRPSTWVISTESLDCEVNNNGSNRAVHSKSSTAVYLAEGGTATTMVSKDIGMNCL

[6] = molecular target: Mitogen-activated protein kinase 14 (Homo sapiens) (UniProt Q16539); assay: Inhibition of human recombinant p38alpha at 40 nM related to control ULK1
Chain of Mitogen-activated protein kinase 14 (Homo sapiens) (Q16539 whole entry): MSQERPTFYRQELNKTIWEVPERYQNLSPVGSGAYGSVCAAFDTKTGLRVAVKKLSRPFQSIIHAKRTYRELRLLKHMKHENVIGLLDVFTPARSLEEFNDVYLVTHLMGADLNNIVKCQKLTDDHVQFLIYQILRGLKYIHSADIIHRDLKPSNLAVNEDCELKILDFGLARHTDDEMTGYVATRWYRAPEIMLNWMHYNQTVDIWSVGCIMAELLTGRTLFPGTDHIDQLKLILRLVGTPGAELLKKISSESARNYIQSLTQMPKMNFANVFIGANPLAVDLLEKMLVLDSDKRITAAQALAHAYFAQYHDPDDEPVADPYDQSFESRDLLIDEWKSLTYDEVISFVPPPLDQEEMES

[7] = molecular target: Glycogen synthase kinase-3 beta (Homo sapiens) (UniProt P49841); assay: Inhibition of human recombinant GSK3B at 40 nM related to control ULK1
Chain of Glycogen synthase kinase-3 beta (Homo sapiens) (P49841 whole entry, looked up): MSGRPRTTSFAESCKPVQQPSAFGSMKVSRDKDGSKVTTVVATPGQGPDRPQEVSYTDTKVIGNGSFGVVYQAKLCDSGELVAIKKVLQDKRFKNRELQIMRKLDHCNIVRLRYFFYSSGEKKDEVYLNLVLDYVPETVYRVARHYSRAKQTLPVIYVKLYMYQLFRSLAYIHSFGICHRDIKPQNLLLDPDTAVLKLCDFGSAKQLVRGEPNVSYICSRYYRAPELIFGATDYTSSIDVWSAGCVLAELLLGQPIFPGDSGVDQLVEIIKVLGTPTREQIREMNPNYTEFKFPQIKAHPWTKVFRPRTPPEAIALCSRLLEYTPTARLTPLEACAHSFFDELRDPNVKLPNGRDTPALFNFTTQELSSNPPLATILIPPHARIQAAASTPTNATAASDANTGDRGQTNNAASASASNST

[8] = molecular target: Tyrosine-protein kinase Tec (Homo sapiens) (UniProt P42680); assay: Inhibition of human recombinant TEC at 40 nM in presence of ATP by radiometric assay relative to control
Chain of Tyrosine-protein kinase Tec (Homo sapiens) (P42680 whole entry, looked up): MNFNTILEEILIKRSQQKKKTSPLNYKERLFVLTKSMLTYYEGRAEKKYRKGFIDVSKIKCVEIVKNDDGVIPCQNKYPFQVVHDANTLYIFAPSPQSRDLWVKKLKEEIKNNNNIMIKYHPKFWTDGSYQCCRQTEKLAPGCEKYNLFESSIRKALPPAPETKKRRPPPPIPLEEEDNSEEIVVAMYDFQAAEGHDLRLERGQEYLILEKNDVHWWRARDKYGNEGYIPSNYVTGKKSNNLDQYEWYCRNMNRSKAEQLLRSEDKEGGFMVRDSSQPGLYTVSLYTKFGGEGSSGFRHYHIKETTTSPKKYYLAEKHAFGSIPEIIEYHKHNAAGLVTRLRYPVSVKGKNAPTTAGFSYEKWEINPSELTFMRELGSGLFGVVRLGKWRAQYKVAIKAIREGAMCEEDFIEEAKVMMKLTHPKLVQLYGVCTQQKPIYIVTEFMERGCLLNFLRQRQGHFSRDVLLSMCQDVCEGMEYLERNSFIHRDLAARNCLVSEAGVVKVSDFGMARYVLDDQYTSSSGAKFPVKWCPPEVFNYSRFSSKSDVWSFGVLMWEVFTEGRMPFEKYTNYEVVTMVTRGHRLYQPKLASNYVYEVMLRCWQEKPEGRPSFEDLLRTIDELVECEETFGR

inhibition [1]: 1%
fold change (FC) [2]: 0
fold change (FC) (Homo sapiens): 0
fold change (FC) [3]: 0.69
inhibition [4]: 0%
Compound: CNC(=O)c1ccccc1Oc1nc(Nc2cc(OC)c(OC)c(OC)c2)ncc1Br

fold change (FC) [5]: 0.06
Compound: CC(C)[C@H](NC(=O)c1cc(-c2cnn3cc(-c4ccc(OCCN5CCCCC5)cc4)cnc23)cs1)C(F)(F)F

fold change (FC) [6]: 0.01
fold change (FC) [7]: 0
inhibition [8]: 0%
Compound: O=C(N[C@@H](C1CC1)C(F)(F)F)c1cc(-c2cnn3cc(-c4ccc(F)cc4)cnc23)cs1
